Each structure is given as a SMILES string.

Test [1] has as its target Thrombin (Oryctolagus cuniculus) (UniProt Q28731). As to the kind of experiment: Inhibition of thrombin in New Zealand rabbit plasma assessed as thrombin time at 100 uM after 3 mins by coagulometry. In outline:
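Using citrated rabbit platelet-poor plasma, 40 µl PPP was held 3 min at 37 °C, then 40 µl thrombin solution and 20 µl sample (in 80% ethanol) were added for 3 min at 37 °C. Clotting time was measured by coagulometer with a commercial kit, and prolongation was scored.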

For test [2] the target is unchanged. The test is described as follows: Inhibition of thrombin in New Zealand rabbit plasma assessed as fibrinogen level at 100 uM by coagulometry. In outline:
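Citrated rabbit platelet-poor plasma (3000 rpm 10 min). 10 µl PPP incubated with 90 µl imidazole buffer 3 min at 37 °C, then 50 µl FIB agent and 10 µl sample (in 80% ethanol) added; fibrinogen content read on coagulometer with commercial kit; reduction in FIB content scored.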

Test [3] shares this target. The test is described as follows: Inhibition of thrombin in New Zealand rabbit plasma assessed as activated partial thromboplastin time at 100 uM after 3 mins by coagulometry. In outline:
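Sample in 80% ethanol; 10 µl sample and 50 µl PPP incubated with 50 µl APTT-activating agent 3 min at 37 °C, then 50 µl CaCl2 added; clotting time by coagulometer with commercial kit; prolongation scored.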

The target is the same in test [4]. The test is described as follows: Inhibition of thrombin in New Zealand rabbit plasma assessed as prothrombin time at 100 uM by coagulometry. In short, it runs like this: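 40 µl PPP preincubated 3 min at 37 °C, then 40 µl thromboplastin agent plus 20 µl sample (in 80% ethanol) added; clotting read by coagulometer with commercial kit; activity expressed as INR increase.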

As for `COc1c(-c2ccc(O)c(O)c2)oc2cc(O)cc(O)c2c1=O`, the TT in test [1] was 22.9 s. In addition, the Activity in test [2] was found to be 4.7 g/L. For the same molecule, in test [3], the APTT worked out at 50.2 s. In test [4], the PT stood at 4.8 s.

Take `O=c1c(O)c(-c2ccc(O)c(O)c2)oc2cc(O)cc(O)c12`: in test [1], the TT is 19.2 s. Moreover, the Activity in test [2] stood at 5.8 g/L. Besides, the APTT in test [3] amounted to 30.3 s. In addition, the PT in test [4] stood at 6.2 s.

For `COc1cc(O)c2c(=O)c(OC)c(-c3ccc(OC)c(O)c3)oc2c1`, the TT in test [1] amounted to 14.9 s. The Activity in test [2] stood at 5.3 g/L. Also, the APTT in test [3] was found to be 61.7 s. Moreover, the PT in test [4] was 6 s.

For `COc1c(-c2ccc(O)c(O)c2)oc2cc(O)cc(OC)c2c1=O`, the TT in test [1] was determined as 20 s. Besides, the Activity in test [2] was 5.4 g/L. In test [3], the APTT amounted to 63.7 s. In test [4], the PT worked out at 5.7 s.

On to `COc1cc(O)c2c(=O)c(O)c(-c3ccc(O)c(O)c3)oc2c1`, for which, in test [1], the TT amounted to 23 s. Also, the Activity in test [2] amounted to 5.4 g/L. Besides, in test [3], the APTT was determined as 72.6 s. The PT in test [4] was found to be 6.8 s.

`COc1cc(O)c2c(=O)c(O)c(-c3ccc(OC)c(O)c3)oc2c1`: in test [1], the TT was determined as 14.8 s. Besides, the Activity in test [2] was found to be 5.9 g/L. For the same molecule, the APTT in test [3] was 46.2 s. Besides, the PT in test [4] is 7.4 s.

`COc1cc(O)c2c(=O)c(OC)c(-c3ccc(OC)c(OC)c3)oc2c1`: the TT in test [1] was 14.2 s. Further, in test [2], the Activity was 8.4 g/L. Further, the APTT in test [3] was determined as 42.4 s. The PT in test [4] was 5.4 s.

Turning to `COc1cc(O)c2c(=O)c(OC)c(-c3ccc(O)c(O)c3)oc2c1`, in test [1], the TT was determined as 22.5 s. Also, in test [2], the Activity was 7.3 g/L. Moreover, the APTT in test [3] was determined as 54.7 s. Further, the PT in test [4] stood at 7.3 s.

With `COc1ccc(-c2oc3cc(O)cc(O)c3c(=O)c2O)cc1OC`, the TT in test [1] stood at 9.9 s. Also, the Activity in test [2] came out at 6.6 g/L. Moreover, the APTT in test [3] turned out to be 58.7 s. Besides, the PT in test [4] was 5.8 s.

Regarding `COc1ccc(-c2oc3cc(O)cc(OC)c3c(=O)c2O)cc1OC`, in test [1], the TT was 15.9 s. The Activity in test [2] is 7.9 g/L. For the same molecule, in test [3], the APTT was 49.3 s. Further, the PT in test [4] was 5.1 s.

In the case of `COc1cc(O)cc2oc(-c3ccc(O)c(O)c3)c(O)c(=O)c12`, the TT in test [1] was determined as 19.4 s. In test [2], the Activity stood at 5 g/L. For the same molecule, in test [3], the APTT came out at 49.2 s. Besides, the PT in test [4] worked out at 7.6 s.

Regarding `COc1cc(-c2oc3cc(O)cc(OC)c3c(=O)c2O)ccc1O`, the TT in test [1] came out at 22.3 s. The Activity in test [2] amounted to 6.2 g/L. Moreover, in test [3], the APTT was 57.6 s. The PT in test [4] was 5.8 s.

As to `COc1ccc(-c2oc3cc(O)cc(O)c3c(=O)c2O)cc1O`, the TT in test [1] was found to be 16.6 s. Also, in test [2], the Activity amounted to 7.5 g/L. In addition, in test [3], the APTT turned out to be 49.8 s. Moreover, in test [4], the PT came out at 6.9 s.

For the molecule `COc1cc(OC)c2c(=O)c(O)c(-c3ccc(O)c(O)c3)oc2c1`, in test [1], the TT came to 21.8 s. Moreover, the Activity in test [2] is 5.1 g/L. Moreover, the APTT in test [3] amounted to 67.6 s. In addition, the PT in test [4] is 6.9 s.

As to `COc1cc(OC)c2c(=O)c(OC)c(-c3ccc(OC)c(OC)c3)oc2c1`, the TT in test [1] worked out at 11.6 s. In test [2], the Activity amounted to 8.9 g/L. The APTT in test [3] worked out at 40.3 s. Moreover, the PT in test [4] amounted to 5.2 s.

For the molecule `COc1cc(-c2oc3cc(O)cc(O)c3c(=O)c2O)ccc1O`, the TT in test [1] was 20.5 s. Moreover, the Activity in test [2] worked out at 5.4 g/L. The APTT in test [3] amounted to 82.3 s. Also, in test [4], the PT turned out to be 5.3 s.
